High-throughput results: PubChem, several laboratories
An excerpt weighted towards active compounds, which were near 2.5% of everything screened.
Arrestin-AP2 inh = blocks beta-arrestin peptide binding to AP2 adaptin; FITC-arrestin peptide / GST-AP2 beads, flow cytometry; AP2 beta2 appendage carries R879A mutation; inhibition, % at 10 µM; 0.31% of 340,000 active; AID 504490;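 active means inhibition above a set limit, near 3 SD of compounds lacking own fluorescence, cut at about 54% in these data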
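System: GST-AP2 R879A glutathione beads; medium: PBS, Tween 20 0.05%, BSA 0.1%; reagent: fluorescein-tagged arrestin peptide at 50 nM final; schedule: pre-incubation 12 min, peptide binding 1 h, room temperature; detection: flow cytometry, FL1 (488/535 nm); read-out: inhibition as reduced fluorescein signal on beads, percent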
Beta2AR agonist = agonists of human beta-2 adrenergic receptor inducing internalization; Am2.2-beta2AR cells, FAP receptor internalization, flow cytometry; response, % (test concentration not listed); 0.43% of 340,000 active;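 active means response above a set limit, near 3 SD of response in nonfluorescent compounds, cut at about 42% in these data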
Rin1-Abl PPI inh = inhibitors of human Rin1-Abl protein interaction. P00519+Q13671. TR-FRET Rin1/Abl binding, biochemical. inhibition, % at 7.35 µM. 0.4% of 360,000 active; in the data active means inhibition above about 5%, passing the limit was not always enough
MBD2 inh = blocks human MBD2 binding to methylated DNA; 0.31% of 370,000 active; inhibition, % at 4.4 µM; TR-FRET, MBD2 binding to methylated oligonucleotide; Q9UBB5; in the data active means inhibition above about 13%
Target sequence (Q9UBB5 whole entry, looked up): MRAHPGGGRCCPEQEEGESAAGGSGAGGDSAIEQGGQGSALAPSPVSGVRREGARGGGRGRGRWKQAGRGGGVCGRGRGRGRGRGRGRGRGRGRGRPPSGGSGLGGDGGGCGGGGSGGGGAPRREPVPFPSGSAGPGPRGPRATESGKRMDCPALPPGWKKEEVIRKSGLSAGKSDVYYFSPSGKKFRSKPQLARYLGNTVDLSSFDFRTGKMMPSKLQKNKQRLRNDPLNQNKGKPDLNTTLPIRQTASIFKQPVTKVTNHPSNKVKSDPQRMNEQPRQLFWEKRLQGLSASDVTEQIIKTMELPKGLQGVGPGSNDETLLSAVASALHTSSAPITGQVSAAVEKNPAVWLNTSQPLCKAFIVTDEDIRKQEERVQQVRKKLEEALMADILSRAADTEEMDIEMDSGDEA
UHRF1 binding = UHRF1 methyl-DNA binding inhibition; 0.75% of 370,000 active; inhibition, % at 4.4 µM; UHRF1 binding to methylated oligo, TR-FRET; in the data active means inhibition above about 21%;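 further: UHRF1 SRA domain binding a hemimethylated CpG hairpin DNA probe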
ABHD5 PLIN5 PPI = blocks binding of human ABHD5 to perilipin-5; Split G. princeps luciferase complementation, luminescence, 4 h; inhibition, % at 4 µM; 0.78% of 360,000 active;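 active means inhibition above the mean inhibition across every tested compound plus 3 SD, cut at about 22% in these data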
Arr AP2 CP1 = blocks beta-arrestin peptide binding to human AP2 | inhibition, % at 10 µM | shares compounds with Arrestin-AP2 inh | GST-AP2 beads, FITC arrestin peptide binding, flow cytometry; GST-fused beta2-adaptin appendage, R879A mutant | 2% of 1,300 active;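 active means inhibition above a set limit, roughly 3 SD of non-fluorescent compound noise, cut at about 38% in these data; inactive means inhibition at or below that limit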;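 further: loss of bead fluorescence from 50 nM FITC arrestin peptide bound to appendage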
GST-FITC bead = GST-GSH bead binding interference, counter-screen. shares compounds with Arrestin-AP2 inh. GST-fluorescein binding to GSH beads, fluorescence. inhibition, % at 10 µM. 2% of 1,300 active. AID 588338;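 active means inhibition above 50%, about 3 SD of the inhibition seen with non-fluorescent compounds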;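 further: fluorescein maleimide labelled GST captured on 4 micron glutathione beads; higher means more loss of bead fluorescence from quenching or blocked binding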
Numbers stand for hits; – = inactive; · = no result given.

SMILES	Arrestin-AP2 inh	Beta2AR agonist	Rin1-Abl PPI inh	MBD2 inh	UHRF1 binding	ABHD5 PLIN5 PPI	Arr AP2 CP1	GST-FITC bead
CCOc1ncccc1C(=O)Nc1cccc(S(=O)(=O)N2CCOCC2)c1	–	–	–	–	–	–	–	–
O=C(O)c1cc2nc(-c3ccccc3)cc(-c3ccccc3)n2n1	67.6	–	–	–	–	–	–	–
O=C1CCCC2=C1C(c1cccs1)Nc1ccccc1N2 (centres undefined)	70.1	–	–	–	–	–	–	–
Cc1ccc(/C=N/N2CCN(c3ccncc3S(=O)(=O)N3CCCCC3)CC2)cc1	–	–	–	–	–	–	·	·
Cc1cc(Cl)ccc1N(CC(=O)NCc1ccc2c(c1)OCO2)S(C)(=O)=O	60.3	–	–	–	–	–	–	–
COc1cc(OC)cc(C(=O)NC(C(=O)NNC(=O)c2ccc(C)cc2)C(C)C)c1 (centres undefined)	62.9	–	–	–	–	–	–	–
COc1cc2c(cc1NC(=O)CSc1nnnn1-c1ccccc1)oc1ccccc12	–	–	–	–	–	–	·	·
CCOC(=O)[C@]12CCCC=C1N(Cc1ccc(Cl)cc1Cl)C(=O)[C@H](CC(=O)NCc1cccc(C(F)(F)F)c1)C2	·	·	·	–	–	–	·	·
Cc1cnn(-c2ccccc2)c1NC(=O)COCc1ccccc1	·	·	·	–	–	·	·	·
O=C(Nc1cccc(S(=O)(=O)N2CCOCC2)c1)c1ccc(=O)[nH]c1	–	–	–	–	–	–	–	–
CCOc1ncccc1C(=O)Nc1cc(S(=O)(=O)N2CCCCC2)ccc1OC	–	–	–	–	–	–	–	–
Cc1cc(C(=O)OCC(=O)NCCc2ccccc2)c2ccccc2n1	54.1	–	–	–	–	–	–	–
O=S1(=O)CC2c3ccc(F)cc3CN2CN1CCc1ccccc1 (centres undefined)	·	·	·	–	–	·	·	·
O=C(NC1CCCCN(Cc2ccc(OC(F)(F)F)cc2)C1=O)c1cccc(C(F)(F)F)c1 (centres undefined)	·	·	·	–	–	·	·	·
C[C@H]1[C@@H](OC(=O)NCc2cccc(C(F)(F)F)c2)CC[C@@]23CCCN2C(=O)CCC[C@@H]13	·	·	·	–	–	·	·	·
O=C(/C=C/c1ccccc1)NCCS(=O)(=O)N1CCN(c2ccccc2)CC1	54.6	–	–	–	–	–	–	–
COc1cc2c(cc1NC(=O)COC(=O)c1ccc(C(C)(C)C)cc1)oc1ccccc12	–	–	–	–	–	–	–	–
Cc1ccc(S(=O)(=O)N2CCCC2c2cccc3[nH]cc(C)c23)cc1 (centres undefined)	·	·	·	–	–	·	·	·
c1ccc(-n2c(SCc3cccc4ccccc34)nnc2-c2ccccn2)cc1	·	·	·	–	–	·	·	·
C#CCOCCOCCOCCNc1nc(N2CCN(C(=O)Cn3cc(CCO)nn3)CC2)nc(N2CCN(C(=O)[C@H]([C@@H](C)CC)n3cc(CCCN=C(N)N)nn3)CC2)n1	–	–	–	–	–	–	·	·
